Hits are enriched below; roughly 3.7% of the tested compounds scored in any of these assays.
Kir21 block: blocks the mouse Kir2.1 inward-rectifier potassium channel; HEK293-Kir2.1, FluxOR thallium flux fluorescence; stronger effect = lower value; 310,000 tested, 0.85% active; B-score at 10 µM; P35561;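 active = fluorescence ratio B-score at or below minus 3 SD of library scores, with starting-brightness B-score within 2 SD, cut at about -4.2 in these data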;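 also: channel flux triggered by added potassium and thallium sulfate stimulus; B-score of peak minus minimum fluorescence over baseline after thallium stimulus; more negative B-score means stronger Kir2.1 block with less thallium influx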
KCNQ1 pot: potentiators or activators of human KCNQ1 potassium channel | P51787 | CHO-K1 KCNQ1, thallium flux FluxOR fluorescence; stronger effect = higher value | B-score at 10 µM | 310,000 tested, 0.35% active | AID 2648;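 active = fluorescence ratio B-score, a plate-corrected score, at least three library SD, with initial intensity B-score within 5 SD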
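Doses: Single concentration per compound, DMSO matched to controls | Test system: KCNQ1-transfected CHO-K1 cells | Timing: 90 min dye loading and 20 min compound exposure, both at room temperature | Measured by: Kinetic FluxOR thallium fluorescence, 10-s 1-Hz baseline, 110-s post-stimulus read | Medium: Assay buffer with matched DMSO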
KCNQ1 block: blocks the human KCNQ1 potassium channel; CHO-K1 KCNQ1, FluxOR thallium flux fluorescence; stronger effect = higher value; B-score at 10 µM; P51787; 310,000 tested, 1.3% active;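 active = compounds whose thallium flux B-score, printed positive for inhibition, exceeds three library SD while starting fluorescence stays within three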;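 also: channel opened by potassium depolarization with thallium stimulus after 20 min compound exposure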
KCNK9 block: human KCNK9 channel inhibition; HEK293 KCNK9, FluxOR thallium flux fluorescence; stronger effect = lower value; AID 488922; 310,000 tested, 1.2% active; B-score at 10 µM; Q9NPC2;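 active = ratio B-score over 3 SD below the library mean, with starting fluorescence within 5 SD of its mean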;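 also: negative B-score means less thallium flux so channel inhibition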
KCNK3 inh: human KCNK3 channel inhibition, primary screen. O14649. CHO-KCNK3 thallium flux, FluxOR fluorescence; stronger effect = lower value. B-score at 10 µM. 340,000 tested, 0.84% active;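 active = B-score under library mean minus 4 SD, starting fluorescence ratio at most library mean plus 5 SD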;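 also: more negative B-score means stronger inhibition of thallium flux through KCNK3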
Target sequence (O14649 whole entry, looked up): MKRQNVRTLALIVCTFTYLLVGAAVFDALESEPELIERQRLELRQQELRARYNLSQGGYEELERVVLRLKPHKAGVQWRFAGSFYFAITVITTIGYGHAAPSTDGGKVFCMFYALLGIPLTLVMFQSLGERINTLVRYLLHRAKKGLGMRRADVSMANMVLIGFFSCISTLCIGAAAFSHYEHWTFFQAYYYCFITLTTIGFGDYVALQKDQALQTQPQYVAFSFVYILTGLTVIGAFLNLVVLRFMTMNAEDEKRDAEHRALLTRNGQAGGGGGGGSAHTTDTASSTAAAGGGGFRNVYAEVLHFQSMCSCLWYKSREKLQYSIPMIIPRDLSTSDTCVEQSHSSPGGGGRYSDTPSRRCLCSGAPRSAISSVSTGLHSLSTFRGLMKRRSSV
hERG protect: hERG (human) protection from proarrhythmic block; Q12809; 310,000 tested, 0.51% active; AID 1511; activation (rescue from dofetilide block), less the hit threshold, % at 10 µM; CHO-hERG, FluxOR thallium flux, dofetilide IC70 present;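 active = activation above the mean of controls blocked by dofetilide plus 5 SD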;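 also: thallium influx through hERG after potassium depolarization seen as dye fluorescence rise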
KCNK9 inh conf: confirmation of human KCNK9 potassium channel inhibitors; HEK293 KCNK9 cells, FluxOR thallium flux fluorescence; inhibition, % at 10 µM; shares compounds with KCNK9 block; 4,900 tested, 43% active;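 active = thallium signal inhibited by more than 5 SD of the compound-free buffer control wells, on both duplicate plates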;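 also: 0% = assay buffer control wells without compound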
Kir21 sel: selectivity of KCNK9 modulators against mouse Kir2.1; shares compounds with KCNK9 block; Kir2.1 cells, FluxOR thallium flux fluorescence; inhibition, % at 10 µM; 4,900 tested, 4% active; AID 492993;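 active = thallium signal drop more than 5 SD beyond the mean of the no-compound control wells, seen in both duplicate plates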;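 also: signal is fluorescence rise after thallium addition divided by baseline fluorescence; plate controls were assay buffer only for no effect and full block by chlorpromazine control for full effect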
KCNK9 uninduced: second counter-screen for KCNK9 modulators: effect in non-induced cells; shares compounds with KCNK9 block; non-induced KCNK9-HEK293, FluxOR thallium flux; inhibition, % at 10 µM; 4,900 tested, 40% active;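 active = thallium signal drop beyond 5 SD of the untreated control mean, on both duplicate plates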;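 also: plate controls were buffer only IC0 wells for no effect and SID17386958 at its maximal inhibitory level for full effect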
* marks the source's active call; other numbers are inactive results; i = inactive; x = no result shown.

SMILES	Kir21 block	KCNQ1 pot	KCNQ1 block	KCNK9 block	KCNK3 inh	hERG protect	KCNK9 inh conf	Kir21 sel	KCNK9 uninduced
CCOc1cc(CNc2ccc3c(c2)OCCO3)cc(Br)c1OCC	0.97	i	i	i	i	-7	i	i	i
O=C(CO/N=C/c1ccccc1OC(F)F)N1CCc2ccccc21	-1.1	i	i	i	i	-6	x	x	x
COc1cccc(C(=O)NCC(c2ccco2)N2CCc3ccccc3C2)c1 (stereo unspecified)	0.14	i	i	-10*	i	-6	38%*	i	i
Cc1ccccc1C1CCCN(Cc2nc(CC3CC3)no2)C1 (stereo unspecified)	0.06	i	i	i	i	-18	i	i	i
COc1cccc(CNC(=O)C(Cc2ccccc2)n2cccc2)c1 (stereo unspecified)	0.66	i	i	i	i	-14	i	i	i
Cc1cc(Cl)ccc1C(=O)C1CCCN(C(=O)c2ccoc2)C1 (stereo unspecified)	0.3	i	i	i	i	-6	i	i	i
COC(=O)c1ccc(-c2noc(CN(C)CCC3CCCCO3)n2)cc1 (stereo unspecified)	-0.52	i	i	i	i	-5	i	i	i
CCOC(=O)c1c(-c2ccc(-c3ccccc3)cc2)csc1NC(=O)C1C2CCC(O2)C1C(=O)O (stereo unspecified)	0.68	i	i	i	i	-9	i	i	i
CC(=O)c1c(C)[nH]c(C(=O)OCC(=O)NCc2cccs2)c1C	x	x	x	x	i	x	x	x	x
COc1cc(OC)nc(Oc2cccc(C(F)(F)F)c2)n1	0.18	i	i	-10*	i	-7	48%*	i	38%*
CCOc1ccccc1N1CCN(C(=O)c2cc3cc(OC)ccc3[nH]2)CC1	0.3	i	i	i	i	-4	i	i	i
CCn1c(SCC(O)c2ccccc2)nnc1-c1ccccc1 (stereo unspecified)	0.28	i	i	i	i	-8	x	x	x
CCOC(=O)c1c(NC(=O)CSc2c[nH]c3ccccc23)sc2c1CCC2	-1.6	i	i	i	i	-12	i	i	i
CCOC(=O)c1cc(NC(=O)Nc2ccc(Br)cc2)c(C)nc1C	1.5	i	i	i	i	-5	i	i	i
COC(=O)C(Oc1ccc2c(-c3ccc(OC)cc3)cc(=O)oc2c1)c1ccccc1 (stereo unspecified)	-1.2	i	i	-9.3*	i	-7	54%*	i	36%*
Cc1ccc(NC(=O)CCc2nnc3ccc(N4CCC(C)CC4)nn23)nc1	0.79	i	i	i	i	-9	x	x	x
CCCCCCCCNCCS(=O)(=O)NC1CCCCC1	x	x	x	x	i	x	x	x	x
COc1ccc(C)cc1NC(=O)C(OC(=O)c1ccc(Cl)c(S(=O)(=O)N(C)c2ccccc2)c1)c1ccccc1 (stereo unspecified)	-0.41	i	i	-9.6*	-9.8*	-6	42%*	i	i
COc1ccc2c(c1)c(=O)oc1cc(OCC(=O)N3CCc4ccccc4C3)ccc12	1.2	i	i	i	i	-7	x	x	x
CC1CCN(Cc2c(C(=O)N/N=C/c3ccc(OC(C)C)cc3)nnn2-c2nonc2N)CC1	0.3	i	i	i	i	-15	i	i	i
CCOC(=O)C1CCN(CCCSc2ccc(Cl)cc2)CC1	-4.2*	i	i	i	i	-5	i	i	i
CCCCCCCCCCCCCCCC[n+]1ccc(C(N)=O)cc1	x	x	x	x	i	x	x	x	x
COc1ccc(N(CC(C)C)S(=O)(=O)c2nnc(NC(=O)CC(C)C)s2)cc1	-2.1	i	i	i	i	0	x	x	x
Cc1nc(N2CCN(c3ccccn3)CC2)c2c(C)c(C(=O)N3CCN(c4ccccc4F)CC3)sc2n1	1.3	i	i	i	i	-11	x	x	x
CC1=CCC[C@@H]2[C@@](C)(CC/C(C)=C/C(=O)O)[C@H](C)CC[C@@]12C	-0.32	i	i	i	i	-1	i	i	i
SMILES	Kir21 block	KCNQ1 pot	KCNQ1 block	KCNK9 block	KCNK3 inh	hERG protect	KCNK9 inh conf	Kir21 sel	KCNK9 uninduced
COc1ccc2c(c1)c(CC(=O)OC(C)C(=O)N(C)C)c(C)n2C(=O)c1ccc(Cl)cc1 (stereo unspecified)	0.57	i	i	i	i	-12	i	i	i
Nn1c(SC/C=C/c2ccccc2)nnc1-c1ccco1	0.18	i	i	i	i	-2	x	x	x
C/C(=N/OC(=O)C1CC12CCC2)c1ccc(Br)cc1 (stereo unspecified)	0.41	i	i	i	i	-10	i	i	i
Cc1oc(-c2cccs2)nc1CN1CCN(CC(C)C)C(CCO)C1 (stereo unspecified)	0.01	i	i	i	i	-9	x	x	x
CC(=O)Nc1ccc([N+](=O)[O-])cn1	-0.24	i	i	-8.4*	i	-5	i	i	i
COC(=O)c1cccc(Nc2nc(-c3cccnc3)nc3ccccc23)c1	0.23	i	i	i	i	-6	x	x	x
COc1ccc(CCNC(=O)CCOc2cc(C)ccc2C)cc1OC	-1.2	i	i	i	i	-10	x	x	x
Cc1ccc(C(=O)N2CCN(c3ccc(C(F)(F)F)cn3)CC2)o1	x	x	x	x	i	x	x	x	x
Cc1ccc(S(=O)(=O)N2CCC(=O)N(CCOCc3cccc(C)c3)CC2)cc1	-1.7	i	i	i	i	-10	i	i	i
CCn1nc(C(=O)OCC(=O)c2cc(C)n(Cc3cccs3)c2C)c2ccccc2c1=O	-0.1	i	i	i	i	-17	i	i	i
COC(=O)C(Cc1ccc(O)cc1)NC(=O)c1ccc2c(c1)OCCO2 (stereo unspecified)	-1.8	i	i	i	i	-4	x	x	x
Cc1cccc2nc(-c3ccccc3)nc(N3CCC(O)(c4ccc(Cl)cc4)CC3)c12	-0.18	i	i	-10*	i	-5	61%*	i	32%*
C=CCNC(=O)c1c(CSc2ccc(Cl)cc2)noc1C(=O)NCc1ccccc1	1.3	i	i	i	i	-21	i	i	i
Cc1ccc2c(c1)N(C(=O)CCC(=O)NCc1ccccc1)CC(C)O2 (stereo unspecified)	0.24	i	i	i	i	-4	x	x	x
